Assays:
[1] = biological target: DNA gyrase subunit B (Escherichia coli, UniProt P0AES6); test: Inhibition of Escherichia coli GyrB (1 to 220 residues) expressed in Escherichia coli BL21(DE3)
[2] = test system: Pseudomonas aeruginosa; test: Antibacterial activity against Pseudomonas aeruginosa PAO1 after 24 hrs by broth microdilution method; assay type: functional; conditions: PAO1, 24 h
How it was run: (§1)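 Broth microdilution per CLSI. Bacterial suspension adjusted to 1×10^6 CFU/mL in cation-adjusted Mueller–Hinton broth and mixed 1:1 with 2-fold serial compound dilutions. Final DMSO 2.5% v/v. Plates incubated at 35 °C with shaking at 140 rpm for 24 h.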

[3] = test system: Pseudomonas aeruginosa; test: Antibacterial activity against Pseudomonas aeruginosa harboring MexABCDXY deletion mutant after 24 hrs by broth microdilution method; assay type: functional
How it was run: (§2)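 Broth microdilution per CLSI. Bacterial suspensions adjusted to 1×10^6 CFU/mL in cation-adjusted Mueller–Hinton broth, mixed 1:1 with 2-fold serial compound dilutions (final DMSO 2.5% v/v). Incubation 35 °C, 140 rpm, 24 h.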

[4] = test system: Escherichia coli; test: Antibacterial activity against Escherichia coli after 24 hrs by broth microdilution method; assay type: functional; how it was run: as §1
[5] = test system: Escherichia coli; test: Antibacterial activity against tolC deficient Escherichia coli after 24 hrs by broth microdilution method; assay type: functional
How it was run: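 Broth microdilution per CLSI guidelines. Inoculum adjusted to 1×10^6 CFU/mL in cation-adjusted Mueller–Hinton broth, added 1:1 to 2-fold serial compound dilutions; final DMSO 2.5% v/v. Plates incubated 35 °C, 140 rpm, 24 h.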

[6] = test system: Klebsiella pneumoniae; test: Antibacterial activity against Klebsiella pneumoniae ARC1865 after 24 hrs by broth microdilution method; assay type: functional; conditions: ARC1865, 24 h; how it was run: as §1
[7] = test system: Haemophilus influenzae; test: Antibacterial activity against Haemophilus influenzae ATCC 49247 after 24 hrs by broth microdilution method; assay type: functional; conditions: ATCC 49247, 24 h; how it was run: as §1
[8] = test system: Enterobacter cloacae; test: Antibacterial activity against Enterobacter cloacae ARC3528 after 24 hrs by broth microdilution method; assay type: functional; conditions: ARC3528, 24 h; how it was run: as §1
[9] = test system: Staphylococcus aureus; test: Antibacterial activity against Staphylococcus aureus ATCC 29213 after 24 hrs by broth microdilution method; assay type: functional; conditions: ATCC 29213, 24 h; how it was run: as §1
[10] = test system: Staphylococcus aureus; test: Antibacterial activity against Staphylococcus aureus ATCC 29213 after 24 hrs in presence of 2% human albumin by broth microdilution method; assay type: functional; conditions: ATCC 29213, 24 h
[11] = test system: Staphylococcus aureus; test: Antibacterial activity against methicillin-resistant Staphylococcus aureus FQ-R after 24 hrs by broth microdilution method; assay type: functional; how it was run: as §2
[12] = test system: Staphylococcus aureus; test: Antibacterial activity against methicillin-resistant Staphylococcus aureus USA100 after 24 hrs by broth microdilution method; assay type: functional; conditions: USA100, 24 h; how it was run: as §2
[13] = test system: Streptococcus pyogenes; test: Antibacterial activity against Streptococcus pyogenes ARC838 after 24 hrs by broth microdilution method; assay type: functional; conditions: ARC838, 24 h
How it was run: (§3)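 Broth microdilution per CLSI. Bacterial suspension adjusted to 1×10^6 CFU/mL in cation-adjusted Mueller–Hinton broth and mixed 1:1 with 2-fold serial compound dilutions. Plates incubated at 35 °C with shaking at 140 rpm for 24 h.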

[14] = test system: Streptococcus pneumoniae; test: Antibacterial activity against Streptococcus pneumoniae ATCC 49619 after 24 hrs by broth microdilution method; assay type: functional; conditions: ATCC 49619, 24 h; how it was run: as §1
[15] = test system: Enterococcus faecalis; test: Antibacterial activity against Enterococcus faecalis ATCC 29212 after 24 hrs by broth microdilution method; assay type: functional; conditions: ATCC 29212, 24 h; how it was run: as §1
[16] = test system: Candida albicans; test: Antifungal activity against Candida albicans ATCC 90028 after 24 hrs by broth microdilution method; assay type: functional; conditions: ATCC 90028, 24 h
[17] = test system: Pseudomonas aeruginosa; test: Antibacterial activity against Pseudomonas aeruginosa ARC003 after 24 hrs by broth microdilution method; assay type: functional; conditions: ARC003, 24 h; how it was run: as §1
[18] = test system: Pseudomonas aeruginosa; test: Antibacterial activity against Pseudomonas aeruginosa ARC3504 after 24 hrs by broth microdilution method; assay type: functional; conditions: ARC3504, 24 h; how it was run: as §1
[19] = test system: Pseudomonas aeruginosa; test: Antibacterial activity against Pseudomonas aeruginosa ARC3505 after 24 hrs by broth microdilution method; assay type: functional; conditions: ARC3505, 24 h; how it was run: as §1
[20] = test system: Pseudomonas aeruginosa; test: Antibacterial activity against Pseudomonas aeruginosa ARC3506 after 24 hrs by broth microdilution method; assay type: functional; conditions: ARC3506, 24 h; how it was run: as §1
[21] = test system: Pseudomonas aeruginosa; test: Antibacterial activity against Pseudomonas aeruginosa ARC3509 after 24 hrs by broth microdilution method; assay type: functional; conditions: ARC3509, 24 h; how it was run: as §1
[22] = test system: Pseudomonas aeruginosa; test: Antibacterial activity against Pseudomonas aeruginosa ARC3511 after 24 hrs by broth microdilution method; assay type: functional; conditions: ARC3511, 24 h; how it was run: as §3
[23] = test system: Pseudomonas aeruginosa; test: Antibacterial activity against Pseudomonas aeruginosa ARC3606 after 24 hrs by broth microdilution method; assay type: functional; conditions: ARC3606, 24 h; how it was run: as §1
[24] = test system: Pseudomonas aeruginosa; test: Antibacterial activity against Pseudomonas aeruginosa ARC3607 after 24 hrs by broth microdilution method; assay type: functional; conditions: ARC3607, 24 h; how it was run: as §1
[25] = test system: Pseudomonas aeruginosa; test: Antibacterial activity against Pseudomonas aeruginosa ARC3611 after 24 hrs by broth microdilution method; assay type: functional; conditions: ARC3611, 24 h; how it was run: as §1
[26] = test system: Pseudomonas aeruginosa; test: Antibacterial activity against Pseudomonas aeruginosa ARC3612 after 24 hrs by broth microdilution method; assay type: functional; conditions: ARC3612, 24 h; how it was run: as §1
[27] = test system: Pseudomonas aeruginosa; test: Antibacterial activity against Pseudomonas aeruginosa ARC3729 after 24 hrs by broth microdilution method; assay type: functional; conditions: ARC3729, 24 h; how it was run: as §1
[28] = test system: Pseudomonas aeruginosa; test: Antibacterial activity against Pseudomonas aeruginosa ARC3756 after 24 hrs by broth microdilution method; assay type: functional; conditions: ARC3756, 24 h; how it was run: as §3
[29] = test system: Pseudomonas aeruginosa; test: Antibacterial activity against Pseudomonas aeruginosa ARC4060 after 24 hrs by broth microdilution method; assay type: functional; conditions: ARC4060, 24 h; how it was run: as §1
[30] = test system: Pseudomonas aeruginosa; test: Antibacterial activity against Pseudomonas aeruginosa ARC4068 after 24 hrs by broth microdilution method; assay type: functional; conditions: ARC4068, 24 h; how it was run: as §3
[31] = test system: Acinetobacter baumannii; test: Antibacterial activity against Acinetobacter baumannii ARC2674 after 24 hrs by broth microdilution method; assay type: functional; conditions: ARC2674, 24 h; how it was run: as §1
[32] = test system: Acinetobacter baumannii; test: Antibacterial activity against Acinetobacter baumannii ARC2675 after 24 hrs by broth microdilution method; assay type: functional; conditions: ARC2675, 24 h; how it was run: as §3
[33] = test system: Acinetobacter baumannii; test: Antibacterial activity against Acinetobacter baumannii ARC2728 after 24 hrs by broth microdilution method; assay type: functional; conditions: ARC2728, 24 h; how it was run: as §1
[34] = test system: Acinetobacter baumannii; test: Antibacterial activity against Acinetobacter baumannii ARC2782 after 24 hrs by broth microdilution method; assay type: functional; conditions: ARC2782, 24 h; how it was run: as §1
[35] = test system: Acinetobacter baumannii; test: Antibacterial activity against Acinetobacter baumannii ARC3484 after 24 hrs by broth microdilution method; assay type: functional; conditions: ARC3484, 24 h; how it was run: as §3
[36] = test system: Acinetobacter baumannii; test: Antibacterial activity against Acinetobacter baumannii ARC3485 after 24 hrs by broth microdilution method; assay type: functional; conditions: ARC3485, 24 h; how it was run: as §1
[37] = test system: Acinetobacter baumannii; test: Antibacterial activity against Acinetobacter baumannii ARC3486 after 24 hrs by broth microdilution method; assay type: functional; conditions: ARC3486, 24 h; how it was run: as §1
[38] = test system: Acinetobacter baumannii; test: Antibacterial activity against Acinetobacter baumannii ARC3492 after 24 hrs by broth microdilution method; assay type: functional; conditions: ARC3492, 24 h; how it was run: as §3
[39] = test system: Acinetobacter baumannii; test: Antibacterial activity against Acinetobacter baumannii ARC3515 after 24 hrs by broth microdilution method; assay type: functional; conditions: ARC3515, 24 h; how it was run: as §1
[40] = test system: Acinetobacter baumannii; test: Antibacterial activity against Acinetobacter baumannii ARC3657 after 24 hrs by broth microdilution method; assay type: functional; conditions: ARC3657, 24 h; how it was run: as §1
[41] = test system: Acinetobacter baumannii; test: Antibacterial activity against Acinetobacter baumannii ARC3659 after 24 hrs by broth microdilution method; assay type: functional; conditions: ARC3659, 24 h; how it was run: as §1
[42] = test system: Acinetobacter baumannii; test: Antibacterial activity against Acinetobacter baumannii ARC3882 after 24 hrs by broth microdilution method; assay type: functional; conditions: ARC3882, 24 h; how it was run: as §1

CCNC(=O)Nc1cc(-c2nc(C(F)(F)F)cs2)c(-c2cc3ncccc3nc2N2C3CCC2CN(C)C3)cn1
< 0.06 µg/mL: MIC [9] | MIC [10] | MIC [11] | MIC [12] | MIC [13] | MIC [14] | MIC [15]
4 µg/mL: MIC [17] | MIC [31] | MIC [32] | MIC [35] | MIC [39] | MIC [40]
0.56 µg/mL: MIC [3]
9.09 µg/mL: MIC [2]
1 µg/mL: MIC [33]
2 µg/mL: MIC [34] | MIC [36] | MIC [37] | MIC [38] | MIC [41] | MIC [42]
0.14 µg/mL: MIC [5]
0.25 µg/mL: MIC [7]
> 64 µg/mL: MIC [8] | MIC [16]
64 µg/mL: MIC [6] | MIC [24]
16 µg/mL: MIC [20] | MIC [21] | MIC [28] | MIC [29] | MIC [30]
32 µg/mL: MIC [18] | MIC [19] | MIC [23] | MIC [26]
2.27 µg/mL: MIC [4]
7 nM: IC50 [1]
8 µg/mL: MIC [22] | MIC [25] | MIC [27]

CCNC(=O)Nc1cc(-c2nc(C(F)(F)F)cs2)c(-c2cc(-c3n[nH]c(=O)o3)cnc2N2C3CCC2CN(C)C3)cn1
> 64 µg/mL: MIC [16]
2.4 µg/mL: MIC [2]
1 µg/mL: MIC [33] | MIC [34] | MIC [38] | MIC [39] | MIC [41] | MIC [42]
1.2 µg/mL: MIC [4]
2 µg/mL: MIC [17] | MIC [22] | MIC [35] | MIC [36] | MIC [37] | MIC [40]
0.12 µg/mL: MIC [5]
4 µg/mL: MIC [20] | MIC [25] | MIC [27] | MIC [31] | MIC [32]
8 µg/mL: MIC [18] | MIC [19] | MIC [21] | MIC [23] | MIC [26] | MIC [28] | MIC [29] | MIC [30]
32 µg/mL: MIC [6] | MIC [8]
6 nM: IC50 [1]
< 0.06 µg/mL: MIC [7] | MIC [9] | MIC [10] | MIC [11] | MIC [12] | MIC [13] | MIC [14] | MIC [15]
0.3 µg/mL: MIC [3]
16 µg/mL: MIC [24]

Source: ChEMBL document CHEMBL4270612, “Discovery of dual GyrB/ParE inhibitors active against Gram-negative bacteria” (Eur J Med Chem, 2018)
